# Experimental data collected from several papers.
# Protocols differ between the studies behind these lines.
# Target: Dual specificity protein kinase CLK2 (CLK2, Homo sapiens, UniProt P49760)
# Technique: competition with immobilised ligand
SMILES,assay,setting,remaining binding [%]
O=C(NCCCN1CCOCC1)c1ccc(Nc2ncc(Cl)c(-c3ccc(Cl)s3)n2)cc1,binding,1 µM,5.7
Nc1ncc2c(n1)-c1c([nH]c3ccc(C#CC4CC4)cc13)CCCC2,binding,1 µM,96
O=C(c1ccc(Nc2nccc(-c3cc4ccccc4s3)n2)cc1)N1CCC(N2CCCC2)CC1,binding,1 µM,39
CCOC(=O)c1cc2cc(-c3cc(C(=O)NCc4ccc(C(=O)O)cc4)nn3C)ccc2[nH]1,cell-free assay,0.1 µM,96
O=C(NCC1CCOCC1)c1n[nH]cc1NC(=O)c1c(F)cccc1F,binding,1 µM,34
Cc1nc(Cc2cccc(C(F)(F)F)c2)sc1-c1ccc(C(N)=O)nc1,cell-free assay,1 µM,100
COc1cnc(Nc2cccc(S(N)(=O)=O)c2)nc1N1CCN(c2ccccc2)C(=O)C1,binding,1 µM,76
COc1ncc2cc3ccccc3nc2c1C#N,cell-free assay,5 µM,76
c1cncc(-c2cccc(Nc3nccc(NC4CCCCC4)n3)c2)c1,binding,10 µM,15
COc1ccc2c(c1)O[C@H](c1ccc(OC)c(OC)c1)C[C@@H]2NC(=O)C1(c2ccc3c(c2)OC(F)(F)O3)CC1,cell-free assay,1 µM,95
Cc1cnc(Nc2ccc(C(=O)N3CCC(N4CCCC4)CC3)cc2)nc1-c1cc2ccccc2s1,binding,1 µM,8.8
CNC(=O)[C@@H]1CC[C@@H](n2c(-c3ccc4cnccc4c3)nc3ccc(C(=O)NCc4cccc(C(N)=O)c4)cc32)C1,binding,1 µM,100
C[C@@]1(Cc2ccc(C#N)cc2)C(=O)N(c2cc(Cl)cc(Cl)c2)c2ncc(C(=O)NC3(c4nc(C5CCC5)no4)CC3)n21,cell-free assay,1 µM,100
